Each compound was assayed against NAD(P)H dehydrogenase [quinone] 1 (Homo sapiens) (UniProt P15559) (assay: Induction of quinone reductase).
Summary of the method: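 Quinone reductase induction measured in cultured mouse Hepa 1c1c7 hepatoma cells, following a previously described method. Activity is reported as CD, the concentration that doubles QR induction, in µg/mL.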

Chain of NAD(P)H dehydrogenase [quinone] 1 (Homo sapiens) (P15559 whole entry): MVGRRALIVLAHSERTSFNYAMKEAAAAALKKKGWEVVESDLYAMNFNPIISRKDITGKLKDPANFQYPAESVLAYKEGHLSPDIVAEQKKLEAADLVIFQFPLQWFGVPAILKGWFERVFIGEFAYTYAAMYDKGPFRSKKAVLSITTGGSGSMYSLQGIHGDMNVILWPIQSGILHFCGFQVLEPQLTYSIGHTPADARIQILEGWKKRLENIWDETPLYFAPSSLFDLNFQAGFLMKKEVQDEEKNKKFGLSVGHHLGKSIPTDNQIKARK

| SMILES | CD |
| --- | --- |
| COc1ccc(-c2cc(=O)c3c(O)c(OC)c(O)c(OC)c3o2)cc1 | > 20 µg/mL |
| C[C@@H]1CC[C@]2(C(=O)O)CC[C@]3(C)C(=CC[C@@H]4[C@@]5(C)CC[C@H](O)[C@](C)(CO)[C@@H]5CC[C@]43C)[C@@H]2[C@]1(C)O | > 20 µg/mL |
| CC(C)=CCC/C(C)=C\CC/C(C)=C\Cc1cc(C(=O)O)ccc1O | > 20 µg/mL |
| CC1(C)CC[C@]2(C(=O)O)CC[C@]3(C)C(=CC[C@@H]4[C@@]5(C)CC[C@H](O)[C@@](C)(CO)[C@@H]5CC[C@]43C)[C@@H]2C1 | > 20 µg/mL |
| COc1c(OC)c(O)c2c(=O)cc(-c3ccc(O)cc3)oc2c1O | > 20 µg/mL |
| C=C(C)[C@@H]1CC[C@]2(C(=O)O)CC[C@]3(C)[C@H](CC[C@@H]4[C@@]5(C)CC[C@H](O)C(C)(C)[C@@H]5CC[C@]43C)[C@@H]12 | > 20 µg/mL |
| CC1(C)CC[C@]2(C(=O)O)CC[C@]3(C)C(=CC[C@@H]4[C@@]5(C)CC[C@H](O)C(C)(C)[C@@H]5[C@H](O)C[C@]43C)[C@@H]2C1 | > 20 µg/mL |
| COC(=O)[C@@]1(O)C(OC)=C(OC)C(=O)[C@]12OC(c1ccc(O)cc1)=CC2=O | > 20 µg/mL |
| COc1ccc(-c2cc(=O)c3c(O)c(OC)c(OC)c(OC)c3o2)cc1 | > 20 µg/mL |

From ChEMBL document CHEMBL1141763, “Limnophilaspiroketone, a highly oxygenated phenolic derivative from Limnophila geoffrayi” (J Nat Prod, 2005)
